Data set [1] concerns MYC transcriptional activity (E-box-luciferase). The data set is described as follows: E-box luciferase reporter assay in vitro. Type of data set: cell-based. The essentials:
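MycCaP cells stably carrying either MYC E-box-luciferase reporter or control mCherry-P2A-luciferase vector plated 10000 cells/well. Serial dilution of test compound added the next day; luminescence read by Steady-Glo after 4 hr treatment.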

For data set [2], the system named is MYC. The data set is described as follows: Western blot of MYC protein level, stability and phosphorylation in cells. Type of data set: cell-based, human. Particulars: 8 μM. The essentials:
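PC3 cells, or PC3 stably expressing Flag-MYC, Flag-MYCT58A or Flag-MYCS62A (lentiviral, 1.5 μg/ml puromycin selection), were used. For stability, cells were pretreated 3 hr with compound or DMSO, then given cycloheximide and harvested at time points. MYC, pT58, pS62, GSK3β and pGSK3β S9 were detected by western blot over a time course. Band intensities were densitometrically quantified.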

The test system of data set [3] is MYC-dependent cancer cells. The data set is described as follows: Cell viability, MYC-dependent cancer cells. Type of data set: cell-based. Particulars: prostate cancer cells versus PC12, 5 days. The method, boiled down:
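Cells were seeded at 1000 to 5000 per well in 96-well plates, depending on cell type. Viable cells were counted, or MTS absorbance was read at 490 nm, 2 to 7 days after treatment. MycCaP, PC3, LNCaP and P493–6 were grown in RPMI1640, SK-N-BE(2) in F12 and MV411 in IMDM, each with 10% heat-inactivated FBS and 1% penicillin-streptomycin.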

Data set [4] deals with MYC353–439 (Homo sapiens, UniProt P01106). The data set is described as follows: Fluorescence polarization competition assay against 10074-G5. Type of data set: binding.
Chain of MYC353–439 (P01106 368-454): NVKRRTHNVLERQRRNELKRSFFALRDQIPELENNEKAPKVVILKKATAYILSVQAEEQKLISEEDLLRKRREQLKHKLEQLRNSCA
Data set [5] concerns Lewis Lung Carcinoma (LLC1). As to the kind of experiment: LLC1 allograft lung cancer mouse model. Type of data set: in vivo. Particulars: 100 mg/kg/day. The essentials: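 LLC1 cells (1 × 10⁶) in PBS:matrigel 1:1 were injected subcutaneously into the flanks of female C57BL/6 mice, aged 6–8 weeks. Mice were randomised 3 days after inoculation and given test compound i.p. as 50 mg/kg twice daily (100 mg/kg/day). Tumour growth and body weight were followed, n = 7 mice/group, mean ± SEM.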

A short description of data set [6]: 14-day toxicology in mice. Type of data set: in vivo, mouse. Particulars: 100 mg/kg daily for 14 days, analyzed one week later.
The target of data set [7] is T1, MYC (Homo sapiens, UniProt P01106). As to the kind of experiment: Cellular thermal shift assay. Type of data set: cell-based. Particulars: PC3 cells. The method, boiled down: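 PC3 cells (70–80% confluent; also PC3 stably expressing Flag-MYCT58A, puromycin 1.5 μg/ml selected) treated with test compound or DMSO for 30 min. Cells washed, resuspended in PBS with protease/phosphatase inhibitors plus the same compound dose, split into 7–10 aliquots (~1 million cells each), heated 2 min at graded temperatures, then 3 min room temperature. Lysates boiled 5 min at 90 °C; MYC quantified by Western blot densitometry to build melt curves.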
Target sequence in this assay (P01106 16-454): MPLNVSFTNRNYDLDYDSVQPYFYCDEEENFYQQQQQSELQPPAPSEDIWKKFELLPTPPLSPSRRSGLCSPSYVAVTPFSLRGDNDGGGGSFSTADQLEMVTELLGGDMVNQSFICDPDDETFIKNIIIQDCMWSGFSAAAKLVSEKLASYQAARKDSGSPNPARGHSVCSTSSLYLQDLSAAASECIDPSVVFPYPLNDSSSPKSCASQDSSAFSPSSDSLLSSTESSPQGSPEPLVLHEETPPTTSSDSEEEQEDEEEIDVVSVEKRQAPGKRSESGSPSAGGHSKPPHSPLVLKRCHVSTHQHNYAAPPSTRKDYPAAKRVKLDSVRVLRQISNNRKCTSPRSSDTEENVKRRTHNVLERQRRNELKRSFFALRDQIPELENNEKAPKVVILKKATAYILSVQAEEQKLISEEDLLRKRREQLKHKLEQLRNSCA

Data set [8] concerns the target GSK3β-mediated MYC pT58 (Homo sapiens, UniProt P01106). The data set is described as follows: In vitro kinase assay. Particulars: 6 μM. Type of data set: biochemical. The method, boiled down:
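Phosphorylation reactions were run in kinase buffer (25 mM Tris-HCl pH 7.5, 5 mM β-glycerophosphate, 2 mM DTT, 0.1 mM sodium vanadate, 10 mM MgCl₂) at room temperature for 2 hr in total.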

The test system of data set [9] is MycCaP tumor allografts. As to the kind of experiment: MycCaP allograft/xenograft mouse model. Type of data set: in vivo. The essentials:
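Male FVB (allograft) or NSG (xenograft) mice, 6–8 weeks, ~25 g, acclimated >4 days. Injected s.c. in flanks with 1 × 10⁶ MycCaP E-box-luciferase cells in 100 μl Matrigel. Tumors followed by caliper ((length × width × width)/2) and by bioluminescent imaging after i.p. substrate injection. Body weight recorded. Tumor tissue assessed by H&E and immunofluorescence for Ki67, MYC pT58 and PD-L1.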

The subject of data set [10] is MV-411 AML xenografts. As to the kind of experiment: MV-411 AML xenograft. Type of data set: in vivo, mouse. The method, boiled down:
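Immunodeficient mice were inoculated with 5×10⁶ MV-411 cells in PBS:matrigel 1:1. They were randomised by tumour volume at ~200 to 500 mm³ and dosed with vehicle, test compound, or test compound plus Ara-C, 5 days a week for 3 weeks. Calipers were read twice weekly and volume was taken as (length × width × width)/2. Body weight was monitored, n = 4 mice/group, mean ± SEM.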

Data set [11] is described as follows: Maximum tolerated dose / acute toxicity in mice. Type of data set: in vivo. Particulars: p.o., single dose at 50, 100, 250, 500 or 1000 mg/kg.
Data set [12] can be described thus: Pharmacokinetics of 975 in CD-1 mice. Particulars: male, CD-1, mouse, in vivo, po.
The target in data set [13] is T1, MYC. As to the kind of experiment: STD NMR, MYC. Type of data set: binding. Particulars: 975 phosphate analog 100 μM, G5 200 μM. The essentials: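 Buffer: 50 mM HEPES, 500 mM NaCl, 10 mM β-mercaptoethanol, 5% glycerol, 30 mM imidazole. Ligand spectra recorded with and without each protein individually.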
Target sequence in this assay (P01106 368-454): as the sequence (P01106 368-454) above
Data set [14] addresses T1, MYC. The data set is described as follows: Biotinylated compound pull down, MYC. Type of data set: binding. Particulars: for competition of MYC binding to Biotin-361: PC3 cell lysate, excess competitor. The method, boiled down:
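Nuclear extract from PC3 cells prepared with a nuclear co-IP kit in low co-IP buffer at 150 mM NaCl final. Extract pre-cleared on streptavidin beads 1 hr at 4 °C. About 100 μg extract incubated overnight at 4 °C on a rotator with 1 to 10 μM biotinylated test compound, 10 μM D-biotin or DMSO. Recombinant MYC (0.5 μg) run the same way in buffer with 1% BSA, without pre-clearing. Bound MYC detected by Western blot. For competition, lysate pre-treated with competitor before biotin probe (5 μM).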
Target sequence in this assay (P01106 16-454): as the sequence (P01106 16-454) above

Data set [15] concerns the target HIF-1α (Homo sapiens, UniProt Q16665). The data set is described as follows: Biotinylated compound pull down, HIF-1α. Type of data set: binding. Particulars: cell lysates. The method, boiled down: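 A biotin-conjugated test compound was used as bait. Nuclear complexes came from exponentially growing PC3 and P493–6 cells, extracted with a nuclear complex co-IP kit. The pull-down ran in low co-IP buffer with NaCl added to a final 150 mM.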

For data set [16], the target named is MAX(S) (Homo sapiens, UniProt P61244-2 1-151). As to the kind of experiment: EMSA.
Where [17] appears, read: MycCaP allograft, 100 mg/kg/day i.p. for 14 days.

“And” between values parts separate entries of the source, which are not always exact repeats. Equal entries are not always repeated.

Chain of GSK3β-mediated MYC pT58 (P01106 16-454): as above
Chain of HIF-1α (Q16665 whole entry): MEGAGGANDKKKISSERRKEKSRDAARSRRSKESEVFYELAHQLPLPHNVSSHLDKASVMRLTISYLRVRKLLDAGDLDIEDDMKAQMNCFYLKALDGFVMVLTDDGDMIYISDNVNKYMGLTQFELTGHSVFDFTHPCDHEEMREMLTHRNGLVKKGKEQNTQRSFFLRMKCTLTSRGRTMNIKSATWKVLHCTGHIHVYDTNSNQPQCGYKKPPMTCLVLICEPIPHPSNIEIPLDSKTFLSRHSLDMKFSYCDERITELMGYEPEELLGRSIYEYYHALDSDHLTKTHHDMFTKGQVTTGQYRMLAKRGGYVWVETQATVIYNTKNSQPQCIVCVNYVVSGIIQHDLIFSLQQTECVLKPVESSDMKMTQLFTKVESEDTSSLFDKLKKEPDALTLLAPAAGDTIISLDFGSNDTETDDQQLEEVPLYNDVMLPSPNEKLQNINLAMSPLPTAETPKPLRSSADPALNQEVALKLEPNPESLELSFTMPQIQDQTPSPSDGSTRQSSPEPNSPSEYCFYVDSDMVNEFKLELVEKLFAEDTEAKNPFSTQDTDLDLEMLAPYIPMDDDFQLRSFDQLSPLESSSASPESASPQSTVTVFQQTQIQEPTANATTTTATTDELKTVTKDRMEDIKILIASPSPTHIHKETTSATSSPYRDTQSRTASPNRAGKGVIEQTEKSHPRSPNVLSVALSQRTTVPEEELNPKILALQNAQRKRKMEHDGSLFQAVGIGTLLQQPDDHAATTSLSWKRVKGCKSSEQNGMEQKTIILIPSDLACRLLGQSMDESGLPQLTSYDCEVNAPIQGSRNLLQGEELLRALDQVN

As to `Cn1nc(C(F)(F)F)cc1-c1ccc(OCc2ccc(Cl)cc2)c(-c2ccc(Cl)c(C(F)(F)F)c2)c1O` [Compound 975, 4’-chloro-6-((4-chlorobenzyl)oxy)-3-(1-methyl-3-(trifluoromethyl)-1H-pyrazol-5-yl)-3’-(trifluoromethyl)-[1,1’-biphenyl]-2-ol], in data set [1], the “E-box-luciferase versus CMV-luciferase activity in vitro” value was “selectively suppressed E-box-luciferase activity”. For the same molecule, in [2], the “MYC degradation and phosphorylation on T58” value was “enhanced MYC degradation and phosphorylation on T58”. Further, the cell viability result in data set [3] is recorded as “inhibited cell viability in a MYC-dependent manner”. In data set [4], this molecule had a dissociation constant (Kd) of 2500 nM. In data set [5], the body weight result is given as “no changes in body weight” and the tumor growth result was “inhibited tumor growth”. Besides, in [6], the “gross and histological analysis of organs” value is “no obvious pathologic abnormalities”; the “hematology, blood chemistry, kidney and liver function” value was “normal complete blood count and differential, normal blood chemistry, and normal kidney and liver function”. The “MYC target engagement by CETSA” value in [7] (8 μM) was “confirmed MYC target engagement”. For the same molecule, the “pT58 levels in in vitro kinase assay” value in [8] is “directly increased GSK3β-mediated MYC pT58”. For the same molecule, in data set [9] (50 mg/kg twice daily, 3 days), the “tumor inhibition, FVB versus NSG mice” value was “more strongly than in immunodeficient NSG mice”. In addition, in [9] (100 mg/kg/day i.p. for 14 days), the “pT58 and PD-L1 levels in tumor tissue” value was “increased pT58 and PD-L1 levels”. The “tumor growth, 975 alone” value in [9] (100 mg/kg/day, 2 days on/2 days off) is on record as “slowed tumor growth”. The “tumor infiltration of immune cells” value in data set [9] (CD3+ T cells, B220+ B cells, NKp46+ NK cells, 100 mg/kg/day for 14 days) was “enhanced tumor infiltration of CD3+ T cells”. In [9] (setting [17]), the survival result was “increased survival” and the tumor growth entry is recorded as “significantly inhibited tumor growth”. Besides, the “efficacy as a single agent” value in data set [10] (50 mg/kg/day, 5 days a week) was “reduced efficacy as a single agent”. Besides, in data set [10] (975 50 mg/kg/day, Ara-C 20 mg/kg/day), the “body weight, combination with Ara-C” value is reported as “no obvious impact on mouse body weight”. Moreover, in data set [10] (975 50 mg/kg/day, Ara-C 20 mg/kg/day, 5 days a week), the “tumor growth, combination with Ara-C” value was “synergized with Ara-C”. The “well tolerated single dose, acute toxicity” value in [11] is recorded as “up to 1000 mg/kg”. In data set [12] (100 mg/kg), the Cmax was 41500 ng/mL and 74 µM; the half-life was 7 h. In [12] (250 mg/kg), the highest concentration (Cmax) was 54000 ng/mL and 96 µM; the half-life is 12 h.

On to `O=P(O)(O)OCOc1ccc(-c2cc(C(F)(F)F)n[nH]2)c(O)c1-c1ccc(Cl)c(C(F)(F)F)c1` [975 phosphate analog, ((4’-chloro-6-hydroxy-3’-(trifluoromethyl)-5-(3-(trifluoromethyl)-1H-pyrazol-5-yl)-[1,1’-biphenyl]-2-yl)oxy)methyl dihydrogen phosphate], for which, in data set [13], the “binding to MYC by STD NMR” value is listed as “bound to MYC”.

For the molecule `Cn1nc(C(F)(F)F)cc1-c1ccc(OCCNC(=O)CCOCCOCCOCCOCCNC(=O)CCCC[C@@H]2SCC3NC(=O)NC32)c(-c2cc(C(F)(F)F)cc(C(F)(F)F)c2)c1O` (stereo partly drawn) [Biotin-975, N-(2-((6-hydroxy-5-(1-methyl-3-(trifluoromethyl)-1H-pyrazol-5-yl)-3’,5’-bis(trifluoromethyl)-[1,1’-biphenyl]-2-yl)oxy)ethyl)-1-(5-((4S)-2-oxohexahydro-1H-thieno[3,4-d]imidazol-4-yl)pentanamido)-3,6,9,12-tetraoxapentadecan-15-amide], the “pull down of MYC protein” value in data set [14] (10 μM, PC3 cells) is on record as “pulled down MYC protein”.

With `Cn1nc(C(F)(F)F)cc1-c1ccc(OCCCNC(=O)CCOCCOCCOCCOCCOCCOCCNC(=O)CCCC[C@@H]2SCC3NC(=O)NC32)c(-c2cc(C(F)(F)F)cc(C(F)(F)F)c2)c1O` (stereo partly drawn) [Biotin-361, N-(3-((6-hydroxy-5-(1-methyl-3-(trifluoromethyl)-1H-pyrazol-5-yl)-3’,5’-bis(trifluoromethyl)-[1,1’-biphenyl]-2-yl)oxy)propyl)-1-(5-((4S)-2-oxohexahydro-1H-thieno[3,4-d]imidazol-4-yl)pentanamido)-3,6,9,12,15,18-hexaoxahenicosan-21-amide], in data set [14] (cell lysates), the “pull down of recombinant MYC and endogenous MYC” value was “pulled down”. Also, the “pull down of HIF-1α” value in data set [15] is “not MAX or another bHLH protein HIF-1α”.

Take `Cn1nc(C(F)(F)F)cc1-c1ccc(OCOP(=O)(O)O)c(-c2cc(C(F)(F)F)cc(C(F)(F)F)c2)c1O` [Phosphate-361, ((6-hydroxy-5-(1-methyl-3-(trifluoromethyl)-1H-pyrazol-5-yl)-3’,5’-bis(trifluoromethyl)-[1,1’-biphenyl]-2-yl)oxy)methyl dihydrogen phosphate]: the “competition of MYC binding to Biotin-361” value in data set [14] is “competed”.

For `O=[N+]([O-])c1ccc(Nc2ccccc2-c2ccccc2)c2nonc12` [Compound G5, reference compound], the “competition of MYC binding to Biotin-361” value in data set [14] was “competed”. In addition, in data set [7] (30 min, 361 4–10 μM, G5 15–60 μM, 360 6 μM), the “thermal stability of MYC protein (CETSA)” value is “significant thermal destabilization”. Further, the “binding to MYC by STD NMR” value in data set [13] is listed as “confirmed interaction”.

B1: HEX E-box oligo (dsDNA)
DNA 1: CACCCGGTCACGTGGCCTACAC
DNA 2: GTGTAGGCCACGTGACCGGGTG
On to B1, for which the binding result in [16] is reported as “no binding”.

(Values after publication PMC6939458 (Cancer cell, 2019).)
